Experimental findings from ChEMBL document CHEMBL1131132, “Acetylcholinesterase inhibitors: synthesis and structure-activity relationships of omega-[N-methyl-N-(3-alkylcarbamoyloxyphenyl)- methyl]aminoalkoxyheteroaryl derivatives” (J Med Chem, 1998) are described below.

pIC50: −log10 of the molar value.

For assay [1], the target named is Cholinesterases; ACHE & BCHE (Homo sapiens) (UniProt P06276+P22303). The assay can be described thus: It is the ratio of IC50 for butyrl cholinesterase (BuChE ) to that of acetylcholinesterase (AChE). It counts as protein assay. Put shortly:
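Ellman method, 0.1 M phosphate pH 8.0, 340 µM DTNB. AChE: human erythrocyte 0.035 unit/mL, 550 µM acetylthiocholine. BuChE: human serum 0.035 unit/mL, 550 µM butyrylthiocholine.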

Assay [2] has as its target T1, Acetylcholinesterase (Rattus norvegicus, UniProt P37136).
T1 sequence (P37136 whole entry): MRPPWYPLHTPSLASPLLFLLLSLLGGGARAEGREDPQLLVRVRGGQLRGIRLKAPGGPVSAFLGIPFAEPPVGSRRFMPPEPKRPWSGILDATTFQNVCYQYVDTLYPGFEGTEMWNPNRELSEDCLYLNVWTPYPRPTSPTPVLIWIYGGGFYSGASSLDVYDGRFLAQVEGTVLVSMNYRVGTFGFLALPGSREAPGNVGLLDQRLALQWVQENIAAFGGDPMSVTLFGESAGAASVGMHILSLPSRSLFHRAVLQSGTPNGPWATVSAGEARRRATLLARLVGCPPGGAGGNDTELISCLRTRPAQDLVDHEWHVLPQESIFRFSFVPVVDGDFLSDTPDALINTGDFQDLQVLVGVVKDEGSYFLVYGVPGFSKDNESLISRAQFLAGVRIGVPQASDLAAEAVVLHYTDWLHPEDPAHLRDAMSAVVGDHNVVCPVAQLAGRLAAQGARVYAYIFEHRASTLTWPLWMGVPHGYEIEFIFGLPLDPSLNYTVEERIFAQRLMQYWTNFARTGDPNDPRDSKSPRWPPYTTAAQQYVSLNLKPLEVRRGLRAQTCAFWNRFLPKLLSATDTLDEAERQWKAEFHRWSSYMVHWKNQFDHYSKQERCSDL
In words: Inhibitory concentration against rat brain acetylcholinesterase AChE. Put shortly:
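Adult Wistar rat cerebral cortex, stored frozen, homogenized 1:200 w/v in 25 mM phosphate pH 7.4, warmed 37 °C 5 min, spun 50000g 15 min at 4 °C; pellet resuspended as AChE-enriched fraction. Compound in PBS pH 7.4 with tritiated ACh (final 0.4 mM), 15 min at 37 °C; stopped with chloroacetic acid/NaCl/NaOH; ³H-acetate extracted into isoamyl alcohol/toluene, scintillation counted.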

Sequence of Cholinesterases; ACHE & BCHE (Homo sapiens) (P06276 whole entry, looked up): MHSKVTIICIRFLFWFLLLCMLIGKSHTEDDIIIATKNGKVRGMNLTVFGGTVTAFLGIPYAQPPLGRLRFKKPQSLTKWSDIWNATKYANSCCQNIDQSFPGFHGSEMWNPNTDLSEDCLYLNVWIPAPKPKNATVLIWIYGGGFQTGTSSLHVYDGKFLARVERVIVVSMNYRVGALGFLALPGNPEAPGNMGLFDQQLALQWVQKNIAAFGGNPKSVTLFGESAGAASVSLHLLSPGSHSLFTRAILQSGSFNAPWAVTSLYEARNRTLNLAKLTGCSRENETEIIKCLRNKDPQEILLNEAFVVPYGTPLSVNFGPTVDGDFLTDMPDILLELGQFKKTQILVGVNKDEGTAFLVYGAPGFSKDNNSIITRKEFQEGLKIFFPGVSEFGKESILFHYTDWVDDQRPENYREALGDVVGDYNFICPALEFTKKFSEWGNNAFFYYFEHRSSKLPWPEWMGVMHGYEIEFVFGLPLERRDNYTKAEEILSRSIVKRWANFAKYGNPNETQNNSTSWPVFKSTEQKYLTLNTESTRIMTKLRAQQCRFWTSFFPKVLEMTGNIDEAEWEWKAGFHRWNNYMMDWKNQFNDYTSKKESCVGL
Sequence of Cholinesterases; ACHE & BCHE (Homo sapiens) (P22303 whole entry, looked up): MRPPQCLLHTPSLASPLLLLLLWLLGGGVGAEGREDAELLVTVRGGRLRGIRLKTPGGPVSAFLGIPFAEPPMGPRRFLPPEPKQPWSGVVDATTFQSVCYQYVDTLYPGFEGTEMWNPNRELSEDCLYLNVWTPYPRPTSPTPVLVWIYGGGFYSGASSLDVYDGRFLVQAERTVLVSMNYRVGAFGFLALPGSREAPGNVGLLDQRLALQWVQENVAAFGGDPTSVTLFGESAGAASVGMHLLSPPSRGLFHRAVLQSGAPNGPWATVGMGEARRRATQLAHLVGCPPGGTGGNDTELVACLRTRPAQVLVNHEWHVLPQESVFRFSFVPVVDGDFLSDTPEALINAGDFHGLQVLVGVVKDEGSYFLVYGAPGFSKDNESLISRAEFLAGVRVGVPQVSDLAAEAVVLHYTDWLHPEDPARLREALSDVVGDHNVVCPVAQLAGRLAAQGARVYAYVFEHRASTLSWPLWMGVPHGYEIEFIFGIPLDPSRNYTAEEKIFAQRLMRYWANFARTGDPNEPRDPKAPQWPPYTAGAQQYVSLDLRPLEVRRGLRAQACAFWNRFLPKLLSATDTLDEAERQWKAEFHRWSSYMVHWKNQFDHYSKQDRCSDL

As a reminder, the pIC50 is −log10 of the IC50, conventionally taken in molar units. Take `CCCCNC(=O)Oc1cccc(CN(C)CCCOc2ccc3c(=O)c4cccnc4oc3c2)c1`: in assay [1], the Ratio is 2.7. Besides, the pIC50 in assay [2] was 7.15.

For the compound `CNC(=O)Oc1cccc(CN(C)CCCCCOc2ccc3c(=O)c4ccccc4oc3c2)c1`, in assay [1], the Ratio amounted to 101. This compound showed a negative logarithm of the IC50 (pIC50) in assay [2] below 7.00.

Regarding `CCCCCCCNC(=O)Oc1cccc(CN(C)CCCOc2ccc3ccc(=O)oc3c2)c1`, the Ratio in assay [1] is 5. For the same compound, in assay [2], the pIC50 was 8.70.

In the case of `CNC(=O)Oc1cccc(CN(C)CCCOc2ccc3ccc(=O)oc3c2)c1`, the Ratio in assay [1] worked out at 0.6. Further, in assay [2], the pIC50 is 8.82.

For the compound `CNC(=O)Oc1cccc(CN(C)CCCOc2ccc3c(=O)cc(-c4ccccc4)oc3c2)c1`, the Ratio in assay [1] was determined as 8.2. The same compound showed a negative logarithm of the IC50 (pIC50) in assay [2] of 9.22.

Turning to `CN(CCCOc1ccc2c(=O)c3ccccc3oc2c1)Cc1cccc(OC(=O)Nc2ccccc2)c1`, the Ratio in assay [1] turned out to be 71.4. The pIC50 in assay [2] was below 6.00.
